Data taken from ChEMBL document CHEMBL5046217, “Discovery of New Imidazo[2,1-b]thiazole Derivatives as Potent Pan-RAF Inhibitors with Promising In Vitro and In Vivo Anti-melanoma Activity” (J Med Chem, 2021).

Key:
[1] = molecular target: Serine/threonine-protein kinase B-raf (Homo sapiens, UniProt P15056, V600E); experiment: Inhibition of human BRAF V600E mutant using myelin basic protein as substrate in presence of [gamma-33P]ATP incubated for 40 mins by scintillation counting method
Procedure, shortened: (§1)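 Radiometric kinase assay run at Reaction Biology. Kinase (5−10 mU) in 25 mM Tris pH 7.5, 0.02 mM EGTA, 10 mM magnesium acetate with 0.66 mg/mL myelin basic protein and [γ-33P]ATP at 1 μM ATP. Reaction started with Mg-ATP and run 40 min at room temperature, then stopped with 3% phosphoric acid. Spotted on P30 filtermat, washed, scintillation counted.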

[2] = molecular target: RAF proto-oncogene serine/threonine-protein kinase (Homo sapiens, UniProt P04049); experiment: Inhibition of human wild type CRAF using myelin basic protein as substrate in presence of [gamma-33P]ATP incubated for 40 mins by scintillation counting method
RAF proto-oncogene serine/threonine-protein kinase, sequence (P04049 whole entry): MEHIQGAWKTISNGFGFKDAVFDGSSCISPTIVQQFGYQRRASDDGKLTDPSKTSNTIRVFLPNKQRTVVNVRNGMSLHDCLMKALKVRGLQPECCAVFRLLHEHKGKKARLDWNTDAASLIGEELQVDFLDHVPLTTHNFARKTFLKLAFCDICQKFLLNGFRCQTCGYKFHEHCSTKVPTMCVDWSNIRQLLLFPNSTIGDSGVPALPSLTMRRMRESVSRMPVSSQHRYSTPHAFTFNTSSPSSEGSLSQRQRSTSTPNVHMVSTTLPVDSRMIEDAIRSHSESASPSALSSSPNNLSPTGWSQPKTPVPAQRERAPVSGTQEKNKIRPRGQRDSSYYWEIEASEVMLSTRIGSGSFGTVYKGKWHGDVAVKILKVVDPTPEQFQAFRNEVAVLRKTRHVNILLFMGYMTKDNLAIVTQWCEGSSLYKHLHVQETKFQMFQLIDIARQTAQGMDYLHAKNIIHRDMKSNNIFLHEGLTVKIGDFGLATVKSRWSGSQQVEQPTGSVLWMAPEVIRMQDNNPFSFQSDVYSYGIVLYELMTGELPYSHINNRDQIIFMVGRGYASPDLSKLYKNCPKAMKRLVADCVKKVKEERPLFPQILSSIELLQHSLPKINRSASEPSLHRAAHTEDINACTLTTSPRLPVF

[3] = molecular target: Serine/threonine-protein kinase B-raf (Homo sapiens, UniProt P15056); experiment: Inhibition of human wild type BRAF using myelin basic protein as substrate in presence of [gamma-33P]ATP incubated for 40 mins by scintillation counting method; procedure, shortened: as §1
Serine/threonine-protein kinase B-raf (Homo sapiens, UniProt P15056), sequence (P15056 whole entry): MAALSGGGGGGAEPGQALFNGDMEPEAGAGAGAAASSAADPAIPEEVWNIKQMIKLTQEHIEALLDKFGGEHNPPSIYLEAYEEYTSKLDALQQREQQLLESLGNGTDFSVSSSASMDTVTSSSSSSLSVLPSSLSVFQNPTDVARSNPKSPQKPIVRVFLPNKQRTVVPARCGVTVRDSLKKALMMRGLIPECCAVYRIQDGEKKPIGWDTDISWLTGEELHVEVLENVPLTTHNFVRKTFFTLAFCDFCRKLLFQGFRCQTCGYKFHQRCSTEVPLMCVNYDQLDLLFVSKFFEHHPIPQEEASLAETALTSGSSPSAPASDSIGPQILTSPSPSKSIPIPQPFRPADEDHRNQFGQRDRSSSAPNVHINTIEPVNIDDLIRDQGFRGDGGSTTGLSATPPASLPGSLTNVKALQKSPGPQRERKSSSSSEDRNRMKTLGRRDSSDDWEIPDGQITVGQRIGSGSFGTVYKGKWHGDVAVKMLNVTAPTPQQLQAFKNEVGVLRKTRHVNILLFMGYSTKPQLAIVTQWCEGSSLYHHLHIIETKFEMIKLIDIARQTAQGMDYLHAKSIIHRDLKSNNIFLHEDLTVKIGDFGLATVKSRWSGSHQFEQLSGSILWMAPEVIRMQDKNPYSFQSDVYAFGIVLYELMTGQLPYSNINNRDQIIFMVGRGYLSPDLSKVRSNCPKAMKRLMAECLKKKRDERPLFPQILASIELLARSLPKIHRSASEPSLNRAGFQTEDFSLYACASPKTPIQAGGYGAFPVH

Serine/threonine-protein kinase B-raf (Homo sapiens, UniProt P15056, V600E), sequence (P15056 2-766 V600E limits assumed): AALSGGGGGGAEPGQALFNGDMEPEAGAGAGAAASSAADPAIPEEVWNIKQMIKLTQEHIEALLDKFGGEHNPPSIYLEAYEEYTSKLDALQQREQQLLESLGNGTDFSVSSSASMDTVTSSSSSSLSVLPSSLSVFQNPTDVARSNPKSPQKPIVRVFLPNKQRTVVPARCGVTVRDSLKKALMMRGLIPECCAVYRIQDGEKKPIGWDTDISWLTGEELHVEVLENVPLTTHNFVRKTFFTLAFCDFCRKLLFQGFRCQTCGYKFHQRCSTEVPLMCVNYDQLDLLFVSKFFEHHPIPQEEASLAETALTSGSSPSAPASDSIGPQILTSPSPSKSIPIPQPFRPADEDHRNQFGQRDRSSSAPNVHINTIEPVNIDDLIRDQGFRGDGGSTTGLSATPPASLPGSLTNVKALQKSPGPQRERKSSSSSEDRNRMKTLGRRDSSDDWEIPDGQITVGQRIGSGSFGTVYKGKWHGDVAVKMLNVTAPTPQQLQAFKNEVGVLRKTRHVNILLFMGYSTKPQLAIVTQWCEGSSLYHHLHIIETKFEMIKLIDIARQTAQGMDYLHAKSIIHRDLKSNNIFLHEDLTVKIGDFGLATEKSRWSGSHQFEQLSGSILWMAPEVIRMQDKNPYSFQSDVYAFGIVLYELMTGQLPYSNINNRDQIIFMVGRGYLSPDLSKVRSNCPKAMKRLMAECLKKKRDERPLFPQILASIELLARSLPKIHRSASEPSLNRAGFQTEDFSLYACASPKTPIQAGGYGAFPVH

Compound | IC50 [1] | IC50 [2] | IC50 [3]
O=S(=O)(NCCCNc1nccc(-c2c(-c3cccc(O)c3)nc3sccn23)n1)c1ccccc1 | 20 nM | 23 nM | 29 nM
O=S(=O)(NCCNc1nccc(-c2c(-c3ccccc3)nc3sccn23)n1)c1ccc(F)cc1 | 69.1 nM | 112 nM | 375 nM
O=S1(=O)N(CCNc2nccc(-c3c(-c4cccc(O)c4)nc4sccn34)n2)CCN1Cc1ccccc1 | 7.25 nM | 3.91 nM | 15.5 nM
COc1cccc(-c2nc3sccn3c2-c2ccnc(NCCN3CCCNS3(=O)=O)n2)c1 | 9.96 nM | 7.22 nM | 18.1 nM
COc1cccc(-c2nc3sccn3c2-c2ccnc(NCCN3CCCN(C(=O)OC(C)(C)C)S3(=O)=O)n2)c1 | 12.6 nM | 11.2 nM | 23.3 nM
COc1cccc(-c2nc3sccn3c2-c2ccnc(NCCNS(=O)(=O)c3ccc(C)cc3)n2)c1 | 177 nM | 163 nM | 987 nM
Cc1ccc(S(=O)(=O)NCCCNc2nccc(-c3c(-c4ccccc4)nc4sccn34)n2)cc1 | 85.3 nM | 201 nM | 521 nM
COc1cccc(-c2nc3sccn3c2-c2ccnc(NCCN3CCNS3(=O)=O)n2)c1 | 10.5 nM | 5.61 nM | 20.3 nM
COc1ccc(S(=O)(=O)NCCCNc2nccc(-c3c(-c4cccc(OC)c4)nc4sccn34)n2)cc1 | 156 nM | 164 nM | 589 nM
O=S1(=O)NCCN1CCNc1nccc(-c2c(-c3cccc(O)c3)nc3sccn23)n1 | 4.56 nM | 6.32 nM | 7.25 nM
COc1ccc(S(=O)(=O)NCCNc2nccc(-c3c(-c4cccc(OC)c4)nc4sccn34)n2)cc1 | 160 nM | 151 nM | 745 nM
COc1cccc(-c2nc3sccn3c2-c2ccnc(NCCN3CC(C)(C)NS3(=O)=O)n2)c1 | 8.65 nM | 5.63 nM | 13.7 nM
COc1ccc(-c2nc3sccn3c2-c2ccnc(NCCNS(=O)(=O)c3cccc4ccccc34)n2)cc1 | > 35000 nM | 28900 nM | 20800 nM
COc1cccc(-c2nc3sccn3c2-c2ccnc(NCCN3CCN(Cc4ccccc4)S3(=O)=O)n2)c1 | 8.36 nM | 4.32 nM | 17.3 nM
COc1ccc(-c2nc3sccn3c2-c2ccnc(NCCNS(=O)(=O)c3ccc(F)cc3)n2)cc1 | 13200 nM | 32200 nM | 9210 nM
Cc1ccc(S(=O)(=O)NCCCNc2nccc(-c3c(-c4cccc(O)c4)nc4sccn34)n2)cc1 | 9 nM | 13 nM | 18 nM
O=S(=O)(NCCNc1nccc(-c2c(-c3cccc(O)c3)nc3sccn23)n1)c1ccccc1 | 19 nM | 21 nM | 35 nM
Cc1ccc(S(=O)(=O)NCCNc2nccc(-c3c(-c4cccc(O)c4)nc4sccn34)n2)cc1 | 55 nM | 62 nM | 64 nM
Cc1ccc(S(=O)(=O)NCCNc2nccc(-c3c(-c4ccc(O)cc4)nc4sccn34)n2)cc1 | 21300 nM | 16500 nM | 11300 nM
O=S1(=O)NCCCN1CCNc1nccc(-c2c(-c3cccc(O)c3)nc3sccn23)n1 | 5.21 nM | 7.21 nM | 9.56 nM
COc1cccc(-c2nc3sccn3c2-c2ccnc(NCCNS(=O)(=O)c3cccc(F)c3)n2)c1 | 112 nM | 106 nM | 561 nM
O=S(=O)(NCCNc1nccc(-c2c(-c3ccc(O)cc3)nc3sccn23)n1)c1ccc(O)cc1 | 25100 nM | 19400 nM | 9710 nM
COc1cccc(-c2nc3sccn3c2-c2ccnc(NCCCNS(=O)(=O)c3ccccc3)n2)c1 | 109 nM | 129 nM | 721 nM
COc1cccc(-c2nc3sccn3c2-c2ccnc(NCCN3CCCN(C)S3(=O)=O)n2)c1 | 2.62 nM | 2.33 nM | 8.26 nM
COc1cccc(-c2nc3sccn3c2-c2ccnc(NCCNS(=O)(=O)c3ccccc3)n2)c1 | 120 nM | 220 nM | 941 nM
